Laboratory results published in ChEMBL document CHEMBL1121696, “Antimicrobial 3-methyleneflavanones” (1981).
Converted amounts (≈) assume the structure as drawn. One block for each compound: values may come before it.

How the values were obtained:
Enterococcus faecalis [1] = assay: Antimicrobial activity against Streptococcus faecalis (ATCC 10541); assay type: functional
Procedure, shortened: (§1)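 Agar dilution MIC. Stocks and twofold serial dilutions in DMF or 50% aqueous DMF were mixed 1:100 into molten Eugon agar, giving final 100, 50, 25, 12.5, 6.2, 3.1 mcg/mL (further dilutions sometimes) and ≤1% DMF. Inocula came from 24 h Eugon agar slants at 32 °C, suspended at 10⁶ cells/mL and applied with a Steers replicator. MIC (lowest concentration inhibiting growth) was read after 24 h at 32 °C.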

Trichophyton benhamiae [2] = assay: Antimicrobial activity against Trichophyton mentagrophytes (ATCC 4807); assay type: functional, Arthroderma benhamiae
Procedure, shortened: (§2)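 Spores came from Eugon agar slants grown 1 week at 32 °C, suspended at 10⁶/mL in Eugon broth or saline, and applied by Steers replicator. The lowest inhibitory concentration was read after 48-72 h at 32 °C.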

Staphylococcus aureus [3] = assay: Antimicrobial activity against Staphylococcus aureus (ATCC 6538, NRRL B2747); assay type: functional; procedure, shortened: as §1
Aspergillus niger = assay: Antimicrobial activity against Aspergillus niger (ATCC 16404); assay type: functional; procedure, shortened: as §2
Candida albicans [4] = assay: Antimicrobial activity against Candida albicans (ATCC 10231, NRRL Y-477); assay type: functional; procedure, shortened: as §1
Trichophyton benhamiae [5] = assay: Compound was tested for the antimicrobial activity against Trichophyton mentagrophytes (ATCC 4807); Range is 6.2-25; assay type: functional, Arthroderma benhamiae; procedure, shortened: as §2
Enterococcus faecalis [6] = assay: Compound was tested for the antimicrobial activity against Streptococcus faecalis (ATCC 10541); Range is 25-50; assay type: functional; procedure, shortened: as §1
Candida albicans [7] = assay: Compound was tested for the antimicrobial activity against Candida albicans (ATCC 10231, NRRL Y-477); Range is 50 to >100; assay type: functional; procedure, shortened: as §1
Trichophyton benhamiae [8] = assay: Compound was tested for the antimicrobial activity against Trichophyton mentagrophytes (ATCC 4807); Range is 12.5-25; assay type: functional, Arthroderma benhamiae; procedure, shortened: as §2
Trichophyton benhamiae [9] = assay: Compound was tested for the antimicrobial activity against Trichophyton mentagrophytes (ATCC 4807); Range is <3.1-6.2; assay type: functional, Arthroderma benhamiae; procedure, shortened: as §2
Trichophyton benhamiae [10] = assay: Compound was tested for the antimicrobial activity against Trichophyton mentagrophytes (ATCC 4807); Range is <3.1-12.5; assay type: functional, Arthroderma benhamiae; procedure, shortened: as §2
Candida albicans [11] = assay: Compound was tested for the antimicrobial activity against Candida albicans (ATCC 10231, NRRL Y-477); Range is 12.5-100; assay type: functional; procedure, shortened: as §1
Staphylococcus aureus [12] = assay: Compound was tested for the antimicrobial activity against Staphylococcus aureus (ATCC 6538, NRRL B2747); Range is 6.2-12.5; assay type: functional; procedure, shortened: as §1
Trichophyton benhamiae [13] = assay: Compound was tested for the antimicrobial activity against Trichophyton mentagrophytes (ATCC 4807); Range is 6.1-12.5; assay type: functional, Arthroderma benhamiae; procedure, shortened: as §2
Staphylococcus aureus [14] = assay: Antimicrobial activity against Staphylococcus aureus (ATCC 6538, NRRL B2747); Range is <3.1-6.2; assay type: functional; procedure, shortened: as §1
Staphylococcus aureus [15] = assay: Compound was tested for its antimicrobial activity against Staphylococcus aureus(9-267); assay type: functional; procedure, shortened: as §1
Enterococcus faecalis [16] = assay: Compound was tested for its antimicrobial activity against Streptococcus faecalis (ATCC 10541); assay type: functional; procedure, shortened: as §1
Staphylococcus aureus [17] = assay: Compound was tested for its antimicrobial activity against Staphylococcus aureus (NRRL B2747); assay type: functional; procedure, shortened: as §1
Enterococcus = assay: Compound was tested for its antimicrobial activity against Enterococcus (9-25)
Cutibacterium acnes = assay: Compound was tested for its antimicrobial activity against Propionibacterium acnes (ATCC 6919); assay type: functional
Procedure, shortened: (§3)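 Anaerobic bacteria were grown 72 h at 32 °C in fluid thioglycollate medium and used undiluted to inoculate, by Steers replicator, Eugon agar containing serial twofold compound dilutions made in DMF or 50% aqueous DMF (final 100 to 3.1 mcg/mL, ≤1% DMF). MIC was read after 72 h of anaerobic incubation (Gas-Pak jar) at 37 °C.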

Staphylococcus aureus [18] = assay: Compound was tested for its antimicrobial activity against Staphylococcus aureus(9-195); assay type: functional; procedure, shortened: as §1
Bacillus subtilis = assay: Compound was tested for its antimicrobial activity against Bacillus subtilis (ATCC 6633); assay type: functional; procedure, shortened: as §1
Staphylococcus aureus [19] = assay: Compound was tested for the antimicrobial activity against Staphylococcus aureus (ATCC 6538, NRRL B2747); Range is 0.25-0.5; assay type: functional; procedure, shortened: as §1
[20] = system: Staphylococcus epidermidis; assay: Compound was tested for its antimicrobial activity against Staphylococcus epidermidis (ATCC 12228); assay type: functional; procedure, shortened: as §1
Staphylococcus aureus [21] = assay: Compound was tested for its antimicrobial activity against Staphylococcus aureus (ATCC 151); assay type: functional; procedure, shortened: as §1
Staphylococcus aureus [22] = assay: Compound was tested for its antimicrobial activity against Staphylococcus aureus (9-267); assay type: functional; procedure, shortened: as §1
[23] = system: Clostridium acetobutylicum; assay: Compound was tested for its antimicrobial activity against Clostridium acetobutylicum (ATCC 824); assay type: functional; procedure, shortened: as §3
Staphylococcus aureus [24] = assay: Compound was tested for its antimicrobial activity against Staphylococcus aureus (ATCC 6538); assay type: functional; procedure, shortened: as §1
Staphylococcus aureus [25] = assay: Compound was tested for its antimicrobial activity against Staphylococcus aureus (9-195); assay type: functional; procedure, shortened: as §1
[26] = Compound was tested for its antimicrobial activity against Sarcina subflava (ATCC 7468); assay type: functional; procedure, shortened: as §1
Trichophyton benhamiae [27] = assay: Compound was tested for the antimicrobial activity against Trichophyton mentagrophytes (ATCC 4807); Range is 100 to >100; assay type: functional, Arthroderma benhamiae; procedure, shortened: as §2
Trichophyton benhamiae [28] = assay: Compound was tested for the antimicrobial activity against Trichophyton mentagrophytes (ATCC 4807); Range is 6.2-12.5; assay type: functional, Arthroderma benhamiae; procedure, shortened: as §2
Staphylococcus aureus [29] = assay: Compound was tested for the antimicrobial activity against Staphylococcus aureus (ATCC 6538, NRRL B2747); Range is 50-100; assay type: functional; procedure, shortened: as §1
Trichophyton benhamiae [30] = assay: Compound was tested for the antimicrobial activity against Trichophyton mentagrophytes (ATCC 4807); Range is 50 to >100; assay type: functional, Arthroderma benhamiae; procedure, shortened: as §2
Candida albicans [31] = assay: Compound was tested for the antimicrobial activity against Candida albicans (ATCC 10231, NRRL Y-477); Range is 100 to >100; assay type: functional; procedure, shortened: as §1
Candida albicans [32] = assay: Compound was tested for the antimicrobial activity against Candida albicans (ATCC 10231, NRRL Y-477); Range is 25 to >100; assay type: functional; procedure, shortened: as §1
Trichophyton benhamiae [33] = assay: Compound was tested for the antimicrobial activity against Trichophyton mentagrophytes (ATCC 4807); Range is 12.5-50; assay type: functional, Arthroderma benhamiae; procedure, shortened: as §2

- MIC (Enterococcus faecalis [1]): > 100 µg/mL
- MIC (Trichophyton benhamiae [2]): > 100 µg/mL
- MIC (Staphylococcus aureus [3]): > 100 µg/mL
- MIC (Aspergillus niger): > 100 µg/mL
- MIC (Candida albicans [4]): > 100 µg/mL
SMILES: C=C(CC)C(=O)c1ccc(OCC(=O)O)c(Cl)c1Cl [ETHACRYNIC ACID]

- MIC (Trichophyton benhamiae [5]): 6.2 µg/mL (≈ 20.3 µM)
- MIC (Enterococcus faecalis [6]): 25 µg/mL (≈ 81.9 µM)
SMILES: C=C1C(=O)c2ccccc2OC1c1ccc(Cl)cc1Cl (stereo not drawn)

- MIC (Candida albicans [7]): > 50 µg/mL
- MIC (Trichophyton benhamiae [8]): 12.5 µg/mL (≈ 46.9 µM)
SMILES: C=C1C(=O)c2ccccc2OC1c1ccc(OC)cc1 (stereo not drawn)

- MIC (Trichophyton benhamiae [9]): < 3.1 µg/mL
SMILES: C=C1C(=O)c2ccccc2OC1c1ccc(C)cc1 (stereo not drawn)

- MIC (Trichophyton benhamiae [10]): < 3.1 µg/mL
- MIC (Candida albicans [11]): 12.5 µg/mL (≈ 44.4 µM)
- MIC (Staphylococcus aureus [12]): 6.2 µg/mL (≈ 22 µM)
SMILES: CN(C)CC1C(=O)c2ccccc2OC1c1ccccc1 (stereo not drawn)

- MIC (Trichophyton benhamiae [13]): 6.1 µg/mL (≈ 19.4 µM)
- MIC (Staphylococcus aureus [14]): < 3.1 µg/mL
SMILES: C=C1C(=O)c2ccccc2OC1c1ccc(Br)cc1 (stereo not drawn)

- MIC (Enterococcus faecalis [1]): 0.78 µg/mL (≈ 2.5 µM)
- MIC (Staphylococcus aureus [15]): 0.5 µg/mL (≈ 1.6 µM)
- MIC (Enterococcus faecalis [16]): 1 µg/mL (≈ 3.2 µM)
- MIC (Staphylococcus aureus [17]): 0.5 µg/mL (≈ 1.6 µM)
- MIC (Trichophyton benhamiae [2]): > 100 µg/mL
- MIC (Enterococcus): 1 µg/mL (≈ 3.2 µM)
- MIC (Cutibacterium acnes): 3.1 µg/mL (≈ 9.92 µM)
- MIC (Staphylococcus aureus [18]): 0.5 µg/mL (≈ 1.6 µM)
- MIC (Bacillus subtilis): 0.25 µg/mL (≈ 0.8 µM)
- MIC (Staphylococcus aureus [19]): 0.25 µg/mL (≈ 0.8 µM)
- MIC [20]: 0.25 µg/mL (≈ 0.8 µM)
- MIC (Staphylococcus aureus [21]): 0.25 µg/mL (≈ 0.8 µM)
SMILES: C=C1C(=O)c2ccccc2OC1(c1ccccc1)c1ccccc1

- MIC (Enterococcus faecalis [16]): 0.125 µg/mL (≈ 0.307 µM)
- MIC (Staphylococcus aureus [22]): 1 µg/mL (≈ 2.46 µM)
- MIC (Staphylococcus aureus [17]): 0.5 µg/mL (≈ 1.23 µM)
- MIC (Enterococcus): 1 µg/mL (≈ 2.46 µM)
- MIC (Cutibacterium acnes): 0.06 µg/mL (≈ 0.147 µM)
- MIC [23]: 0.06 µg/mL (≈ 0.147 µM)
- MIC (Staphylococcus aureus [24]): 0.5 µg/mL (≈ 1.23 µM)
- MIC (Staphylococcus aureus [25]): 1 µg/mL (≈ 2.46 µM)
- MIC (Bacillus subtilis): 0.125 µg/mL (≈ 0.307 µM)
- MIC [20]: 0.5 µg/mL (≈ 1.23 µM)
- MIC [26]: 0.06 µg/mL (≈ 0.147 µM)
- MIC (Staphylococcus aureus [21]): 0.5 µg/mL (≈ 1.23 µM)
SMILES: Oc1c(Cl)cc(Cl)c(Cl)c1Cc1c(O)c(Cl)cc(Cl)c1Cl [HEXACHLOROPHENE]

- MIC (Enterococcus faecalis [1]): > 100 µg/mL
- MIC (Trichophyton benhamiae [2]): > 100 µg/mL
- MIC (Staphylococcus aureus [3]): > 100 µg/mL
- MIC (Aspergillus niger): > 100 µg/mL
- MIC (Candida albicans [4]): > 100 µg/mL
SMILES: O=C1/C(=C/Cl)C(c2ccccc2)Oc2ccccc21 (stereo not drawn)

- MIC (Enterococcus faecalis [1]): > 100 µg/mL
- MIC (Trichophyton benhamiae [27]): > 100 µg/mL
- MIC (Staphylococcus aureus [3]): 50 µg/mL (≈ 159 µM)
- MIC (Aspergillus niger): > 100 µg/mL
- MIC (Candida albicans [4]): > 100 µg/mL
SMILES: C=C1C(=O)c2cc(Br)ccc2OC1c1ccccc1 (stereo not drawn)

- MIC (Trichophyton benhamiae [28]): 6.2 µg/mL (≈ 26.2 µM)
- MIC (Aspergillus niger): 100 µg/mL (≈ 423 µM)
SMILES: C=C1C(=O)c2ccccc2OC1c1ccccc1 (stereo not drawn)

- MIC (Enterococcus faecalis [1]): > 100 µg/mL
- MIC (Staphylococcus aureus [29]): 50 µg/mL (≈ 198 µM)
- MIC (Trichophyton benhamiae [30]): > 50 µg/mL
- MIC (Aspergillus niger): > 100 µg/mL
- MIC (Candida albicans [4]): > 100 µg/mL
SMILES: C=C1C(=O)c2ccccc2SC1c1ccccc1 (stereo not drawn)

- MIC (Candida albicans [31]): > 100 µg/mL
- MIC (Trichophyton benhamiae [8]): 12.5 µg/mL (≈ 39.9 µM)
SMILES: C=C1C(=O)c2ccccc2OC1(c1ccccc1)c1ccncc1 (stereo not drawn)

- MIC (Trichophyton benhamiae [28]): 6.2 µg/mL (≈ 20.6 µM)
- MIC (Candida albicans [32]): > 25 µg/mL
- MIC (Staphylococcus aureus [14]): < 3.1 µg/mL
SMILES: C=C1C(=O)c2ccc(OC)cc2OC1c1ccc(Cl)cc1 (stereo not drawn)

- MIC (Candida albicans [31]): > 100 µg/mL
- MIC (Trichophyton benhamiae [33]): 12.5 µg/mL (≈ 31.7 µM)
SMILES: C=C1C(=O)c2cc(Br)ccc2OC1c1ccc(Br)cc1 (stereo not drawn)
